Calls of active or inactive are those of the source. The calls are words filed in the database; no cut-off is given here.

Test [1] deals with DNA topoisomerase 2-alpha (Homo sapiens) (UniProt P11388). Nature of the test: Inhibition of recombinant human topoisomerase-2alpha expressed in Saccharomyces cerevisiae assessed as increase in double-stranded DNA cleavage at 500 uM using supercoiled pBR322 DNA as substrate incubated for 6 mins measured after 30 mins in presence of EDTA by ethidium bromide staining based agarose gel electrophoresis method relative to control. In outline: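 Human topoisomerase IIα, plasmid DNA and 500 μM compound. After reaction, mixtures treated with 25 mM EDTA before SDS to remove active-site Mg2+, versus reactions stopped with SDS before EDTA. Cleavage read on ethidium bromide-stained agarose gel. Two independent experiments.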

For test [2], the target named is DNA topoisomerase 2-beta (Homo sapiens) (UniProt Q02880). Nature of the test: Inhibition of recombinant human topoisomerase-2beta expressed in Saccharomyces cerevisiae assessed as increase in double-stranded DNA cleavage at 0 to 1000 uM using supercoiled pBR322 DNA as substrate incubated for 6 mins measured after 30 mins by ethidium bromide staining based agarose gel electrophoresis method relative to control. In outline: (§1)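 Human topoisomerase IIα or IIβ with negatively supercoiled plasmid. Cleavage trapped with SDS. Supercoiled, nicked and linear forms resolved on ethidium bromide-stained agarose gels. Cleavage normalized to linear standards set to 100%. Three independent experiments.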

The next test deals with DNA. Nature of the test: Induction of DNA cleavage in supercoiled pBR322 DNA at 500 uM incubated for 6 mins measured after 30 mins by ethidium bromide staining based agarose gel electrophoresis method relative to control. The class given is nucleic-acid assay. Particulars: Escherichia coli. In outline:
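Control with enzyme omitted: 500 μM compound incubated with plasmid DNA alone under DNA cleavage assay conditions. Products resolved on ethidium bromide-stained agarose gel. Two independent experiments.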

Test [3] deals with DNA topoisomerase 2-alpha (Homo sapiens) (UniProt P11388). Description: Poison activity at recombinant human topoisomerase-2alpha expressed in Saccharomyces cerevisiae assessed as enzyme inactivation time by measuring increase in double-stranded DNA cleavage at 500 uM using supercoiled pBR322 DNA as substrate preincubated for 120 sec followed by substrate addition incubated for 6 mins and measured after 30 mins by ethidium bromide staining based agarose gel electrophoresis method relative to control. The method, boiled down:
(§2)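 500 μM compound preincubated with topoisomerase IIα for varying times before DNA addition. Double-stranded breaks measured and expressed relative to the zero-time level set to 1.0. Three independent experiments.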

Test [4] is filed under the species Homo sapiens. Description: Covalent poison activity at recombinant human N-terminal topoisomerase-2alpha C-terminal domain deletion mutant expressed in Saccharomyces cerevisiae assessed as increase in pBR322 DNA cleavage at 0 to 1000 uM using supercoiled pBR322 DNA as substrate incubated for 6 mins and measured after 30 mins by ethidium bromide staining based agarose gel electrophoresis method relative to control. The method, boiled down:
(§3)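 Plasmid cleavage with topoisomerase IIα truncations: C-terminal deletion construct keeping the N-terminal portion or catalytic core, residues 431–1193, lacking both N- and C-terminal domains. Compound at 0–1000 μM. Cleavage complexes trapped with SDS. Negatively supercoiled, nicked and linear forms resolved on ethidium bromide-stained agarose gels. Cleavage normalized to linear standards set to 100%.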

The target in test [5] is DNA topoisomerase 2-alpha (Homo sapiens) (UniProt P11388). Nature of the test: Inhibition of recombinant human topoisomerase-2alpha expressed in Saccharomyces cerevisiae assessed as increase in double-stranded DNA cleavage at 0 to 1000 uM using supercoiled pBR322 DNA as substrate incubated for 6 mins measured after 30 mins by ethidium bromide staining based agarose gel electrophoresis method relative to control. The method, boiled down: as §1

Test [6] is filed under the species Homo sapiens. Nature of the test: Covalent poison activity at recombinant human topoisomerase-2alpha N- and C-terminal domain deletion mutant assessed as increase in pBR322 DNA cleavage at 0 to 1000 uM using supercoiled pBR322 DNA as substrate incubated for 6 mins and measured after 30 mins by ethidium bromide staining based agarose gel electrophoresis method relative to control. In outline: as §3

In test [7] the target is DNA topoisomerase 2-alpha (Homo sapiens) (UniProt P11388). Description: Poison activity at recombinant human topoisomerase-2alpha expressed in Saccharomyces cerevisiae assessed as rate of DNA ligation time at 0 to 500 uM incubated for 6 mins by agarose gel electrophoresis method (reference value: 12.5 sec).
Test [8] has the same target. Description: Covalent poison activity at recombinant human topoisomerase-2alpha expressed in Saccharomyces cerevisiae assessed as decrease in pBR322 DNA cleavage up to 1000 uM using supercoiled pBR322 DNA as substrate incubated for 6 mins and measured after 30 mins in presence of glutathione by ethidium bromide staining based agarose gel electrophoresis method relative to control.

Test [9] shares this target. Nature of the test: Covalent poison activity at recombinant human topoisomerase-2alpha expressed in Saccharomyces cerevisiae assessed as decrease in pBR322 DNA cleavage up to 1000 uM using supercoiled pBR322 DNA as substrate incubated for 6 mins and measured after 30 mins in presence of dithiothreitol by ethidium bromide staining based agarose gel electrophoresis method relative to control.

Test [10] has the same target. Nature of the test: Poison activity at recombinant human topoisomerase-2alpha expressed in Saccharomyces cerevisiae assessed as stabilization of DNA-enzyme cleavage complex at 500 uM using supercoiled pBR322 DNA as substrate incubated for 10 mins and measured after 0 to 240 mins by ethidium bromide staining based agarose gel electrophoresis method.
Test [11] has the same target. Description: Covalent poison activity at recombinant human topoisomerase-2alpha expressed in Saccharomyces cerevisiae assessed as decrease in pBR322 DNA cleavage up to 1000 uM using supercoiled pBR322 DNA as substrate incubated for 6 mins and measured after 30 mins in presence of ascorbic acid by ethidium bromide staining based agarose gel electrophoresis method relative to control.

Test [12] shares this target. Description: Poison activity at recombinant human topoisomerase-2alpha expressed in Saccharomyces cerevisiae assessed as increase in double-stranded DNA cleavage at 500 uM using supercoiled pBR322 DNA as substrate preincubated for 120 sec followed by substrate addition incubated for 6 mins and measured after 30 mins by ethidium bromide staining based agarose gel electrophoresis method relative to control. The method, boiled down: as §2

Test [13] is filed under the species Homo sapiens. Nature of the test: Covalent poison activity at recombinant human topoisomerase-2alpha N- and C-terminal domain deletion mutant assessed as increase in pBR322 DNA cleavage at 100 uM using supercoiled pBR322 DNA as substrate incubated for 6 mins and measured after 30 mins by ethidium bromide staining based agarose gel electrophoresis method relative to control. The method, boiled down:
(§4)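 Enzyme is a human topoisomerase IIα catalytic core (residues 431–1193) lacking the N- and C-terminal domains. Negatively supercoiled plasmid is the substrate. Double-stranded breaks are read as linear plasmid on ethidium bromide-stained agarose gels and compared with a linear standard. Values are means ± SD of three independent experiments.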

The species named for test [14] is Homo sapiens. Nature of the test: Covalent poison activity at recombinant human topoisomerase-2alpha N- and C-terminal domain deletion mutant assessed as increase in pBR322 DNA cleavage at 50 uM using supercoiled pBR322 DNA as substrate incubated for 6 mins and measured after 30 mins by ethidium bromide staining based agarose gel electrophoresis method relative to control. The method, boiled down:
as §4

Sequence of DNA topoisomerase 2-alpha (Homo sapiens) (P11388 whole entry): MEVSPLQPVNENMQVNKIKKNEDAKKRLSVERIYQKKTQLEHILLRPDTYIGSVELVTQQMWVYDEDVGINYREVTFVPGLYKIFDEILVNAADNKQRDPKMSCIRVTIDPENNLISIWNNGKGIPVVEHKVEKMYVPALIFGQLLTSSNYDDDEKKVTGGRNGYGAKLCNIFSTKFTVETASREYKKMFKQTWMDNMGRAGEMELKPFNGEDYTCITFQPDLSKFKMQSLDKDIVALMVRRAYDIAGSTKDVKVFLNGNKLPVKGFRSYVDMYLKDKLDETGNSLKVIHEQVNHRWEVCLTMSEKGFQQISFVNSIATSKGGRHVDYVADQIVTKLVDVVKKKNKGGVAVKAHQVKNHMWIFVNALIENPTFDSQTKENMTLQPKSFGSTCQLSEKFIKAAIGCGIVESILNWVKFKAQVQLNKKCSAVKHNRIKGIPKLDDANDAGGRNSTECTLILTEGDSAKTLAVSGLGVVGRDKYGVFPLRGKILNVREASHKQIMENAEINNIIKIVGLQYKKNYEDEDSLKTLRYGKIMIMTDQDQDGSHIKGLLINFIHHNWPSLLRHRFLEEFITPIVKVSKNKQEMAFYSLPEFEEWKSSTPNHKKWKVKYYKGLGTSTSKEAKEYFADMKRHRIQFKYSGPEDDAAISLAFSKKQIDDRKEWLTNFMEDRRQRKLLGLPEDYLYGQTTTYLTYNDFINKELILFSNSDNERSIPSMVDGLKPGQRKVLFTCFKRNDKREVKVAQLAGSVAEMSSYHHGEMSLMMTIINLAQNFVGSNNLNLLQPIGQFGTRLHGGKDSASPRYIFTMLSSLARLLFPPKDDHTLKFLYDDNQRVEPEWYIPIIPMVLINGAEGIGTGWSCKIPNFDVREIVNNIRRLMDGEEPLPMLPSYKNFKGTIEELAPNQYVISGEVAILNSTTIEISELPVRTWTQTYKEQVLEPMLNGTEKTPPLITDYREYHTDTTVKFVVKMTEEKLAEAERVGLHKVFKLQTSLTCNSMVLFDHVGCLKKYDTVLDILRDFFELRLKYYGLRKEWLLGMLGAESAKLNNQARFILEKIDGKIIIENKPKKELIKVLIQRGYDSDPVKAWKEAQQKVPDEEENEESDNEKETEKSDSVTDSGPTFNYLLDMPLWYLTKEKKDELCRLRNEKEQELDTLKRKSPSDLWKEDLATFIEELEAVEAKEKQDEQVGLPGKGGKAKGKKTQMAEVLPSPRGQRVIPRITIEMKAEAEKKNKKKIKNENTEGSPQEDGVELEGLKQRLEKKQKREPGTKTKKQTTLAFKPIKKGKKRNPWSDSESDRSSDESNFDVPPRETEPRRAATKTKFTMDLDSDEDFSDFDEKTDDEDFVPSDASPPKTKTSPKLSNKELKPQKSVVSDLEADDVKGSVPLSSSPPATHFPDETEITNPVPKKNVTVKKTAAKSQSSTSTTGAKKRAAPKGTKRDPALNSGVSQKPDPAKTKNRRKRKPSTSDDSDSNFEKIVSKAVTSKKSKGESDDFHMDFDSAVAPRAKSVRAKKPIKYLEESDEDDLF
Sequence of DNA topoisomerase 2-beta (Homo sapiens) (Q02880 whole entry): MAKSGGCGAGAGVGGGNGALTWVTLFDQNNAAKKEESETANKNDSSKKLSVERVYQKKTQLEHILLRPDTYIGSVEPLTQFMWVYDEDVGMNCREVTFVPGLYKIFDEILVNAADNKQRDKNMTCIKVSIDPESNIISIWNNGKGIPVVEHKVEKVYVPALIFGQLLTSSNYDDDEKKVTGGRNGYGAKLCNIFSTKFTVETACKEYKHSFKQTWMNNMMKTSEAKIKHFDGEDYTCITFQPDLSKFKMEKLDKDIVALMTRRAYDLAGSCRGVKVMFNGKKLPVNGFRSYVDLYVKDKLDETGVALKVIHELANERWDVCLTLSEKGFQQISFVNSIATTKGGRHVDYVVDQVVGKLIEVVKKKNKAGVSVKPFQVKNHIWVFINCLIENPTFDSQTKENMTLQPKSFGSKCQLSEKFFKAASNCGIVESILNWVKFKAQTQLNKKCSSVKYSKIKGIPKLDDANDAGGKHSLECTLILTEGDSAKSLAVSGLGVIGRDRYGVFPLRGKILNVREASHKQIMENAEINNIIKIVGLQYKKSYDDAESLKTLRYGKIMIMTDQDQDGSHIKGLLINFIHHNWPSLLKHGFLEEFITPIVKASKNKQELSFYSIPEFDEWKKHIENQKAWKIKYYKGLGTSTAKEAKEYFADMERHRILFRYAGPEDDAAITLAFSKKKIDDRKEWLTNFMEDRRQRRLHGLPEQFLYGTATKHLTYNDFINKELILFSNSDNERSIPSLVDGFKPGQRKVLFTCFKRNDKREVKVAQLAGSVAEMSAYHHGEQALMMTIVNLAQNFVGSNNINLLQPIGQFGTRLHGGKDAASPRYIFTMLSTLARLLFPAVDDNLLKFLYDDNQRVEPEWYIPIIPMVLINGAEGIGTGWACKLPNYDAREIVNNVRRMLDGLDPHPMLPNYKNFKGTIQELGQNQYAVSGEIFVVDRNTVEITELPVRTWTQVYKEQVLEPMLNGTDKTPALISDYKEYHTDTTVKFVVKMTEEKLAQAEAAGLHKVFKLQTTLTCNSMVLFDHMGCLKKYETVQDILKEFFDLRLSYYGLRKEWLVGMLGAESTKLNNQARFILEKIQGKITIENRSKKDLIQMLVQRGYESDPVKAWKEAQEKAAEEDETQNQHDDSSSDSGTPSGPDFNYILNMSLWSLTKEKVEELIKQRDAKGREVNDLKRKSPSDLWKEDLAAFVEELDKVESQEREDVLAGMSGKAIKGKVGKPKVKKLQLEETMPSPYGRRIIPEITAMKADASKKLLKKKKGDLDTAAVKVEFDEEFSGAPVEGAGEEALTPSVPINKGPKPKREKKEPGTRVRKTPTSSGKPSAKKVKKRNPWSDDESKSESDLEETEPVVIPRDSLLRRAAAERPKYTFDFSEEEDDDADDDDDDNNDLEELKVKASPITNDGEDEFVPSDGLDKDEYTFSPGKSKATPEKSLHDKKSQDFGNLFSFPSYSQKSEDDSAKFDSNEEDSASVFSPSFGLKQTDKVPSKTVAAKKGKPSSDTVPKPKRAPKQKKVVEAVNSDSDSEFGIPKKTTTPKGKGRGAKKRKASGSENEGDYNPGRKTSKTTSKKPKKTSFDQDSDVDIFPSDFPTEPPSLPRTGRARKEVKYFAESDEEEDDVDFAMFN

What is called inhibition is the relative decrease from the control value, in per cent. Take `C[C@@H]1CC[C@@H](c2ccoc2)N2[C@H]1CC[C@@]1(CS[C@@]3(CC[C@H]4[C@H](C)CC[C@@H](c5ccoc5)N4[C@@H]3O)C1)[C@H]2O`: in test [1], the inhibition result is “inactive”. Also, the values for the fold change (FC) in [2] and in test [5] were 3 and 8, respectively. Further, the result (in the test with DNA; in the test filed under Homo sapiens [6]; in test [8]; in [9]; in test [11]) was inactive. In addition, the T1/2 was 30 s in test [3] and 11 s in [7]. For the same compound, the result (in the test listed under Homo sapiens [4]; in test [10]) was Active. Besides, in [12], the inhibition was found to be 100%.
`COc1cc([C@@H]2c3cc4c(cc3[C@@H](O[C@@H]3O[C@@H]5CO[C@@H](C)O[C@H]5[C@H](O)[C@H]3O)[C@H]3COC(=O)[C@H]23)OCO4)cc(OC)c1O`: the result in the test listed under Homo sapiens [13] and in the test filed under Homo sapiens [14] was Active.

For the origin of these results see ChEMBL document CHEMBL4433237, “6,6'-Dihydroxythiobinupharidine as a poison of human type II topoisomerases” (Bioorg Med Chem Lett, 2019).
